For data set [1], the system named is HUVEC. As to the kind of experiment: Antiinflammatory activity in HUVEC assessed as inhibition of TNF-alpha-induced cell surface ICAM1 expression at 60 ug/ml preincubated before TNFalpha challenge measured after 16 hrs by ELISA. The format is functional. As to conditions: Homo sapiens. An outline of the steps: (§1)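 Primary umbilical-cord HUVEC in M-199 with 15% FCS were grown confluent on gelatinized plates. They were pretreated with compound in DMSO, then given TNF-α for 16 h. Cells were fixed in 1% glutaraldehyde (30 min, 4 °C) and blocked in 3% defatted milk (3 h, 37 °C). Detection used anti-ICAM-1 mAb overnight at 4 °C, then peroxidase secondary (3 h, 37 °C). Substrate was o-phenylenediamine in citrate pH 4.5, stopped with 2 N H2SO4, read at A490.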
On the technique in general: ELISA stands for enzyme-linked immunosorbent assay.

A short description of data set [2]: Cytotoxicity against HUVEC assessed as cell viability at 60 ug/mL after 24 hrs by MTT assay. To be noted: human, HUVEC cells; read-out: Activity. The format is cell-based. The essentials:
(§2)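 Primary HUVEC were exposed for 24 h to compound or vehicle (DMSO alone, 0.25%). Medium was replaced with MTT for the final 4 h. Formazan was then dissolved in DMSO and read at 570 nm. Viability was also checked by trypan blue exclusion.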
(Formazan colour is commonly taken as a measure of viable cells.)

Data set [3] deals with HUVEC. As to the kind of experiment: Cytotoxicity against HUVEC after 24 hrs by MTT assay. The format is cell-based. As to conditions: human. An outline of the steps: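 Primary endothelial cells isolated from human umbilical cord, grown in M-199 with 15% fetal calf serum, L-glutamine, penicillin, streptomycin, amphotericin and endothelial-cell growth factor, and used after three passages. Cells exposed to vehicle (DMSO 0.25%) or a range of compound concentrations for 24 h. MTT added for the last 4 h, formazan dissolved in DMSO, absorbance read at 570 nm. Trypan blue exclusion also done.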

Data set [4] has as its system HUVEC. As to the kind of experiment: Antiinflammatory activity in HUVEC assessed as inhibition of TNF-alpha-induced cell surface ICAM1 expression at 50 uM/ml preincubated before TNFalpha challenge measured after 16 hrs by ELISA. It counts as functional. As to conditions: Homo sapiens.
Data set [5] concerns HUVEC. As to the kind of experiment: Antiinflammatory activity in HUVEC assessed as inhibition of TNF-alpha-induced cell surface ICAM1 expression preincubated before TNFalpha challenge measured after 16 hrs by ELISA. It counts as functional, cell-based. To be noted: Homo sapiens. An outline of the steps:
as §1

Data set [6] concerns HUVEC. As to the kind of experiment: Antiinflammatory activity in HUVEC assessed as inhibition of TNF-alpha-induced cell surface ICAM1 expression at 271.4 uM/ml preincubated before TNFalpha challenge measured after 16 hrs by ELISA. The format is functional. To be noted: Homo sapiens. The essentials: as §1
Data set [7] deals with HUVEC. As to the kind of experiment: Cytotoxicity against HUVEC assessed as cell viability at 6.25 to 200 ug/mL after 24 hrs by MTT assay. The format is cell-based. As to conditions: human. An outline of the steps: as §2

Data on seven compounds can be found in ChEMBL document CHEMBL1152544, “Inhibitory effect of beta-diketones and their metal complexes on TNF-alpha induced expression of ICAM-1 on human endothelial cells” (Bioorg Med Chem, 2009).

≈ marks a conversion by molar mass, not a printed value.

For the compound `CC1=NN(c2ccccc2)C(=O)C1C(=O)CCC1CCCC1` (stereo not drawn), in the data set with HUVEC [1], the inhibition at 60 µg/mL came out at 35%. In addition, the viability at 24 h, 60 ug/mL in data set [2] came out at 98.6%.

In the data set on HUVEC [3], `COc1cc(/C=C/C(=O)CC(=O)/C=C/c2ccc(O)c(OC)c2)ccc1O` [CURCUMIN] had an MTD of 50 uM/ml. The inhibition at 50 µM in the data set with HUVEC [4] worked out at 90%.

Take `CC1=NN(c2ccccc2)C(=O)C1C(=O)c1ccco1` (stereo not drawn): the inhibition at 60 µg/mL in the data set on HUVEC [1] is 55%. In addition, the viability at 24 h, 60 ug/mL in data set [2] was found to be 96.2%.

As for `CC1=NN(c2ccccc2)C(=O)C1C(=O)c1ccccc1` (stereo not drawn), the inhibition at 60 µg/mL with HUVEC [1] was determined as 75%. The compound further gave an MTD in the data set on HUVEC [3] of 271.4 uM/ml. The IC50 with HUVEC [5] is 36.3 µg/mL (≈ 130 µM). For the same compound, the inhibition at 271.4 µM in the data set with HUVEC [6] amounted to 62%. Further, in the data set with HUVEC [7], the Activity entry was “Non-toxic”. For the same compound, the viability at 24 h, 60 ug/mL in data set [2] is 95.8%.

Consider `Cc1[nH]n(-c2ccccc2)c(=O)c1C(=O)CC(C)(C)C`, for which the inhibition at 60 µg/mL in the data set with HUVEC [1] came out at 35%. For the same compound, the viability at 24 h, 60 ug/mL in data set [2] was 97.1%.

With `CC(=O)C1C(=O)N(c2ccccc2)N=C1c1ccccc1` (stereo not drawn), the inhibition at 60 µg/mL in the data set with HUVEC [1] came out at 20%. Besides, the viability at 24 h, 60 ug/mL in data set [2] came to 97.9%.

In the case of `CC1=NN(c2ccccc2)C(=O)C1C(=O)C(C)(C)C` (stereo not drawn), in the data set with HUVEC [1], the inhibition at 60 µg/mL was 60%. Besides, in data set [2], the viability at 24 h, 60 ug/mL worked out at 96.1%.

For orientation: inhibition means how much of the control response was suppressed. Usually IC50 stands for the concentration needed to halve the response being measured.
